Screening data (PubChem BioAssay)
Sampled rows, rich in hits. Any-hit rate of the full collection: about 2.6%.
Platelet DG rel: platelet dense granule release activity. human platelet-rich plasma, SFLLRN dense granule ATP release, luminescence. inhibition, %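 (compounds screened at 7.5 µM in platelet-rich plasma)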. 300,000 tested, 0.22% active. AID 1663;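 active means mean replicate score, as percent of positive control, at or above 50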
TAAR1 agonist: agonists of human TAAR1. AID 624467. CHO RD-HGA16 TAAR1, Fluo-8 calcium fluorescence; vehicle wells 0%, saturating PEA agonist 100%. 360,000 tested, 0.99% active. activation, % at 3 µM;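 active means activation above the mean activation of all test compounds in the run plus 3 SD, cut at about 38% in these data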
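System: CHO-derived RD-HGA16 cells with stable Gα16 and human TAAR1. Times: 17-24 h plating, Fluo-8 75 min 37 °C, 30 min RT. Measured by: calcium-sensitive Fluo-8 signal, excitation 470-495, emission 515-575 nm. Read-out basis: % activation relative to PEA EC100 response. Control set: DMSO and PEA EC100. Repeats: no replicates (n 1).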
VLA-4 inh: inhibition in a human VLA-4 binding assay. P13612. VLA-4 expressing cells, ligand binding flow cytometry. inhibition, % (about 7 µM as worked out from the volumes in the protocol). 330,000 tested, 0.2% active. AID 2557; in the data active means inhibition above about 50%
Target sequence (P13612 whole entry, looked up): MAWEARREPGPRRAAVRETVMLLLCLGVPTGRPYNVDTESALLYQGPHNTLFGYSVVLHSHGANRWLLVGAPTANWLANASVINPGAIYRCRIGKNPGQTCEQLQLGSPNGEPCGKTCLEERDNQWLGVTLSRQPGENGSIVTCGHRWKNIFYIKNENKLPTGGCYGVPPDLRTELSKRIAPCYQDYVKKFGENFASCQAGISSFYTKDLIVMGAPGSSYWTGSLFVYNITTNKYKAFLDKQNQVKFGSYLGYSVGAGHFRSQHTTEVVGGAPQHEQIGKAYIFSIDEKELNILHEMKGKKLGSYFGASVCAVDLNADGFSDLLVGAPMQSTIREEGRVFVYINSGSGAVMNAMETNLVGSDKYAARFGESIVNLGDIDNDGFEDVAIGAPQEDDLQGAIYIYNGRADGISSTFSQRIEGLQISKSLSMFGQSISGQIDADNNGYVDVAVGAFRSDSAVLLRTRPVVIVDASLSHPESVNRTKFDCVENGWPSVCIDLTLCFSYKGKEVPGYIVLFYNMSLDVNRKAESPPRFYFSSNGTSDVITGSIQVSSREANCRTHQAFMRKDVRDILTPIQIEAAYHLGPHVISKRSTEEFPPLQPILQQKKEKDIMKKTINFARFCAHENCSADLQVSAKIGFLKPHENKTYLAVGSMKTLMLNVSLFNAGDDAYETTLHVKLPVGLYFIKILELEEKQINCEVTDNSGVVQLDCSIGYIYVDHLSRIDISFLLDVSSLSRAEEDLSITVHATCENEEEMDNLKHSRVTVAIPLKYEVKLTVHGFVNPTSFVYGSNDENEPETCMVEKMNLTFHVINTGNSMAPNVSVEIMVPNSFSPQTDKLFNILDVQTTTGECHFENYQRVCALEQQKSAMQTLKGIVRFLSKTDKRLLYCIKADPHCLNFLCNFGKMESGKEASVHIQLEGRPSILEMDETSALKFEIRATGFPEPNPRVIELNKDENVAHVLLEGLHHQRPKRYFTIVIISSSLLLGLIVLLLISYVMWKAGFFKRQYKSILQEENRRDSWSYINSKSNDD
TAAR1 antag: antagonists of human TAAR1. Q96RJ0. CHO RD-HGA16 TAAR1, Fluo-8 calcium fluorescence, antagonist. inhibition, % at 3 µM. 360,000 tested, 1.5% active. AID 624466;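 active means inhibition above a per-plate cutoff, the mean inhibition of test compounds on that plate plus 3 SD, cut at about 49% in these data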
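Test system – hTAAR1-expressing CHO RD-HGA16 cells, Gα16-coupled · Reagent – β-PEA at EC80 concentration, post-compound challenge · Compound dosing – 3 µM, single point · Timing – 140 s kinetic read after compound, 140 s after agonist · Detection – Fluo-8 intracellular calcium dye fluorescence, real-time kinetic reads · Control set – DMSO and EC80 PEA controls · Repeats – n of 1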
Rce1 inh: inhibitors of yeast Ras-converting enzyme; Q03530; yeast membranes, quenched prenylated peptide cleavage fluorescence; calls only; 290,000 tested, 0.27% active; AID 2563;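 active means fall in fluorescence gain of 50% or more versus controls, with final raw signal at or below 3038400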
Of the large screens only hits and unclear results are named; the others gave an inactive call.

CC1CC(C)CN(C(=O)CN2C(=O)NC3(CCCCCC3)C2=O)C1 (centres undefined)	none (no result: Platelet DG rel, Rce1 inh)
C=CCCC(=O)N1C[C@H]2CCN(C)[C@H]2C[C@H]1c1ccccc1Br	none (no result: Platelet DG rel, VLA-4 inh, Rce1 inh)
CCOC(=O)c1c(C)[nH]c(C(=O)COC(=O)C(C)N2C(=O)C3CCCCC3C2=O)c1C (centres undefined)	TAAR1 antag 51
O=C(Nc1nnc(-c2ccccc2Cl)o1)c1ccco1	none
COc1ccccc1N1CCN(c2ncc(C(=O)N3CCN(c4cccc(Cl)c4)CC3)c3ccccc23)CC1	Rce1 inh active
O=C(O)CN1C(=O)C(=O)N(Cc2ccc(C(F)(F)F)cc2)C1=O	none
COc1cc(C(=S)N2CCOCC2)ccc1OC(=O)c1ccc(Br)cc1	TAAR1 antag 75
C[C@@H]1CN(C(=O)OC(C)(C)C)CCN1c1ccc(Br)c(C#N)c1	none (no result: Platelet DG rel, VLA-4 inh, Rce1 inh)
CSc1ccc(Cn2c(C)c(C(=O)NCc3ccc(C(C)C)cc3)sc2=O)cc1	none (no result: Platelet DG rel, VLA-4 inh, Rce1 inh)
CCN1C=CC(=C2C(=O)c3ccccc3C2=O)C=C1	Platelet DG rel 53
Cc1cccc(C(=O)NC(=S)NNC(=O)c2ccccc2Cl)c1	TAAR1 agonist 147.7, TAAR1 antag 107.1
CC1(c2nnc(-c3cccc(Cl)c3)o2)CC(c2ccc(F)cc2)=NO1 (centres undefined)	none (no result: VLA-4 inh)
O=C(NNC(=O)c1ccccc1OCc1ccccc1)c1ccccc1F	none
CC(Oc1ccccc1)C(=O)Nc1nc(-c2ccccn2)cs1 (centres undefined)	none (no result: Platelet DG rel, VLA-4 inh, Rce1 inh)
O=C(CCNS(=O)(=O)c1ccccc1C(F)(F)F)N1CCN(c2ccccc2O)CC1	none
CC(=O)C1CCC2C3CCC4=CC(=O)CCC4(C)C3(F)C(O)CC12C (centres undefined)	none (no result: Platelet DG rel, VLA-4 inh, Rce1 inh)
CCOC(=O)N1CCN(C(=O)CSCC(=O)Nc2nc(-c3ccc(OC)cc3)cs2)CC1	none
COc1ccc(NC(=O)c2cc(S(=O)(=O)N3CCc4ccccc43)cn2C)cc1	Platelet DG rel 98
CCOc1ccc(C(=O)Nc2ccc(N3CCN(C)CC3)cc2)cc1Br	TAAR1 agonist 47
Cc1ccc(NC(=O)C2CC(=O)Nc3nc4ccccc4n32)c(C)c1 (centres undefined)	none
COc1cc(/C=C2/SC(=S)N(Cc3ccccc3)C2=O)ccc1O	TAAR1 agonist 44
Cc1cc([N+](=O)[O-])ccc1NC(=O)CCC(=O)N1CCCCCC1	none
CCN(CCNCC(O)COCc1ccc(Cl)cc1)c1cccc(C)c1 (centres undefined)	TAAR1 agonist 39.5
O=C(O)C1CCN(C(=O)c2cccc3ccccc23)CC1	none
O=C(/C=C/c1ccco1)Nc1ccc(Oc2ccc(Cl)cc2)cc1	TAAR1 antag 78
CCS(=O)(=O)N1CCN(c2ccccc2F)CC1	none
CC(C)n1cc(CN2CCCC(C(=O)Nc3cccc(-c4cc5ccccc5[nH]4)c3)C2)cn1 (centres undefined)	TAAR1 agonist 40
COc1cccc(NC(=O)c2cc(-c3ccc(OC)cc3OC)nc3ccccc23)c1	TAAR1 antag 53.3
Cc1nn(CC(=O)Nc2cccnc2)c(C)c1[N+](=O)[O-]	Platelet DG rel 61
Cc1cc(=O)oc2cc(OCc3nnc(-c4ccccc4Br)o3)ccc12	TAAR1 agonist 42.6 (no result: Platelet DG rel, Rce1 inh)
CC(C)Cc1nnc(NC(=O)CCC(=O)N2CCN(c3ccccc3F)CC2)s1	none
CCOc1ccc(/C=N/NC(=O)c2ccoc2C)cc1OC	Platelet DG rel 49.8 (no result: Rce1 inh)
O=c1[nH]c2cc3c(cc2cc1CN(CCc1ccccc1)Cc1nnnn1C1CCCC1)OCCO3	Platelet DG rel 50 (no result: TAAR1 agonist, VLA-4 inh, TAAR1 antag)
CN1CC(C(=O)O)Cc2c1ccc1ccccc21 (centres undefined)	Rce1 inh active
CCOC(=O)c1cc(C)[nH]c(=O)c1C#N	Rce1 inh active
CCN1/C(=C/C=C/c2oc3ccc(-c4ccccc4)cc3[n+]2CC)Oc2ccc(-c3ccccc3)cc21	TAAR1 agonist 531, TAAR1 antag 105 (no result: VLA-4 inh)
CC(O/N=C(\N)c1ccccc1)C(=O)Nc1cccc(C(F)(F)F)c1 (centres undefined)	none (no result: Platelet DG rel, Rce1 inh)
C=C[C@@]1(C)CC(=O)[C@]2(O)[C@@]3(C)[C@@H](O)CCC(C)(C)[C@@H]3[C@H](O)[C@H](OC(C)=O)[C@@]2(C)O1	Platelet DG rel 89.6
O=C(c1ccc2c3n(nc2c1)-c1ccccc1CO3)N1CCOCC1	Platelet DG rel 51.2 (no result: TAAR1 agonist, TAAR1 antag)
O=C(Nc1cccnc1)c1cn(-c2ccccc2)nc1-c1cccs1	TAAR1 antag 50
COCCCNC(=O)c1csc([C@@H]2O[C@H](CO)[C@H](O)[C@H](O)[C@H]2O)n1	none (no result: Platelet DG rel, VLA-4 inh, Rce1 inh)
O=C1Oc2ccccc2C(=O)/C1=C/N1CCN(c2ccccc2F)CC1	TAAR1 agonist 39
CCn1c(=O)c(C(=O)NNC(=O)c2ccccc2)c(O)c2ccccc21	TAAR1 agonist 38
O=C(/C=C/c1ccc([N+](=O)[O-])cc1)Nc1cccc(S(=O)(=O)NC2=NCCCCC2)c1	TAAR1 antag 49 (no result: Platelet DG rel, Rce1 inh)
CCCN1C=CC(=C2C(=O)c3ccccc3C2=O)C=C1	Platelet DG rel 64
Cc1cc(C(=O)N/N=C/c2c3ccccc3cc3ccccc23)n[nH]1	Rce1 inh active
CC(C)=NOc1nc(NC(=O)NS(=O)(=O)c2ccccc2Cl)nc(N(C)C)n1	none
Cc1ccc2c(c1)c1c3n2CCCNC3CCC1 (centres undefined)	none
c1nc(SSc2ncnc3nc[nH]c23)c2[nH]cnc2n1	none (no result: Platelet DG rel, VLA-4 inh, Rce1 inh)
O=C(CN1C(=O)CSc2ncccc21)Nc1cccc(Cl)c1	none
CC(C)[C@H](NC(=O)[C@H](C)NC(=O)OC(C)(C)C)C(=O)N1CCC2CCN(Cc3ccccc3)CC21 (some centres undefined)	none (no result: Platelet DG rel, VLA-4 inh, Rce1 inh)
Cc1cc(C)cc(NC(=O)c2ccc(CSc3nnc(C)s3)cc2)c1	TAAR1 antag 66
O=C(NCC(c1ccco1)N1CCOCC1)c1ccc(C(F)(F)F)cc1 (centres undefined)	none
COc1ccc(CNC(=O)CCS(=O)(=O)c2ccc3nc(C)sc3c2)cc1	none (no result: Platelet DG rel, VLA-4 inh, Rce1 inh)
CCc1nnc(NC(=O)CN2CCC(O)(c3ccccc3OC)CC2)s1	none
COc1cc(C(=S)N2CCOCC2)ccc1OC(=O)c1cccc(C)c1	none
O=C(Nc1ccc(S(=O)(=O)N2CCCC2)cc1)C1CC(=O)N(c2ccc(F)cc2)C1 (centres undefined)	none
COCc1ccc(C(=O)NC2CCCc3c2cnn3-c2cc(C)cc(C)c2)s1 (centres undefined)	none (no result: VLA-4 inh)
Cc1ccc2cc(CN(C(=O)c3ccco3)c3ccccc3C)c(=O)[nH]c2c1	none
CC(C)COc1ccc(-c2nn(-c3ccccc3)cc2C(=O)Nc2nccs2)cc1	TAAR1 antag 73
CNc1ccc2c3c(cccc13)C(=O)N(C)C2=O	TAAR1 agonist 157
O=C1c2cccc3c(N4CCCCC4)ccc(c23)C(=O)N1CCO	none
O=C(CCC(=O)N1CCN(c2ccc(F)cc2)CC1)N1CCN(c2ccc(F)cc2)CC1	none
